# Screens as filed in PubChem.
# The list is not random: actives were taken first. Their share in the collection is about 3.5%.
# Cneo AK release = Cryptococcus neoformans lysis via adenylate kinase release | AID 651654 | lysis activity, % at 15 µM | C. neoformans lysis, adenylate kinase release luminescence, 4 h; normalised: neutral wells 0, clomiphene wells 100 | actives 0.2% (n = 360,000);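 active = mean lysis activity across replicates of at least 80%, whatever share of replicates individually reach that level; inactive = mean lysis activity below 80%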
#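 Assay system: log-phase C. neoformans yeast / Quantity: yeast cell density of 5 × 10^6 cells/mL / Medium: fresh YPD growth medium / Compound: single dose / Timing: static 4 h at 37 °C with compound, 1 h detection / Measured by: adenylate kinase release luminescence / Read-out: lysis from increased AK signal / Benchmarks: Clomiphene as positive lysis control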
# HIV Env fusion = blocks HIV Env-driven cell-cell fusion; HeLa-JRFL Env/CEM21 cell fusion, luciferase; inhibition, % at 12.3 µM; actives 1.1% (n = 360,000); AID 651610;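 active = mean replicate inhibition score of at least 50 and every replicate individually at or above 50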;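 also: 0% = plate neutral controls and 100% = maraviroc near 300 nM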
# rRNA inh HTS = selective bacterial rRNA inhibition in E. coli | GFP signal change (wild-type ribosome), % (concentration not given with the values) | AID 720706 | E. coli WT GFP vs humanized-ribosome RFP mutants, fluorescence, 24 h; active compounds read low; DMSO median 0, no signal -100 | actives 1.6% (n = 350,000);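 active = significant combined selectivity score with lowered wild-type GFP, culture density cut under 30%, mutant RFP and density less affected; inactive = any of these conditions unmet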
# FGF22 binding = binders of recombinant human FGF22 by thermal shift; SYPRO orange fluorescence; percent of sucrose octasulfate shift, DMSO zero; Q9HCT0; activity (Tm shift, normalised), % at 9.99 µM; actives 1.5% (n = 340,000);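 active = mean Tm shift, scaled 0 neutral to 100 positive control, at about 1.3% or above, every replicate too, limit read from the data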
# Target sequence (Q9HCT0 whole entry, looked up): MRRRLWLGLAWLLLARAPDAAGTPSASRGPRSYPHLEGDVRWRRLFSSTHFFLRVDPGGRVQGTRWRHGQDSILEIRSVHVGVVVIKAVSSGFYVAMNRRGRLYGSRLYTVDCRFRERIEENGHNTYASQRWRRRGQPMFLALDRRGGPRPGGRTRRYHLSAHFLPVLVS
# PGC1a acetyl inh = modulators of PGC1a acetylation; U2OS PGC1a acetylation, AlphaScreen anti-acetyl-lysine; with virally co-expressed GCN5 acetyltransferase; inhibition, % at 15.6 µM; actives 0.17% (n = 350,000);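 active = every replicate shows inhibition of at least 40%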;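 also: 0% = neutral control wells and 100% = positive control wells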
# ERAP1 HTS inh = inhibitors of human ERAP1 aminopeptidase. Q9NZ08. recombinant ERAP1, Leu-AMC fluorescence, 60 min. inhibition, % at 10.7 µM. actives 0.15% (n = 340,000). AID 652197;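 active = mean replicate inhibition of at least 30%, or all replicates individually reaching that 30% level; inactive = mean below 30% and not every replicate reaching it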;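 also: 0% = neutral control wells and 100% = L-leucinethiol positive control wells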
# Starred values were filed as active, the others as inactive; ? = inconclusive; · = not tested or not shown; [ ] = remark or other dose.
SMILES,Cneo AK release,HIV Env fusion,rRNA inh HTS,FGF22 binding,PGC1a acetyl inh,ERAP1 HTS inh
O=C(NCc1ccc2c(c1)OCO2)C(C(=O)c1ccccc1)n1cc(Cl)ccc1=O (stereo not given),·,·,12,0,·,-2
COc1ccc(CCNC(=S)N2CCC(C(=O)c3ccc(F)cc3)CC2)cc1OC,0,21,-36,42,-11,0
CC[C@H](C)[C@H](NC(N)=O)C(=O)NCCc1ccc(OC)cc1,2,4,5,0,9,20
CCCc1cc(=O)oc2c(CN3CCN(C)CC3)c(O)ccc12,-1,-5,5,0,10,34*
O=C(O)CC1COc2ccccc2N1S(=O)(=O)c1ccc(Br)cc1 (stereo not given),0,2,-14,0,24,-4
Cc1ccc(C(C)C)c(OCC(=O)c2c(O)c3ccccc3oc2=O)c1,·,·,·,·,-5,·
CN1CCN(c2nc(-c3cccnc3)nc3scc(-c4ccccc4)c23)CC1,0,-9,-22*,0,-1,2
CCN(c1ccc(C)cc1)S(=O)(=O)c1nnc(NC(=O)c2ccco2)s1,37,13,1,0,5,0
C[C@@H]1CN([C@H](C)CO)C(=O)c2cccc(NS(=O)(=O)c3cccs3)c2O[C@@H]1CN(C)Cc1ccc(C(F)(F)F)cc1,-6,84*[16.7 µM],-4,0,-5,-1
CCS(=O)(=O)c1ncc(Cl)c(C(=O)Nc2ccc(S(=O)(=O)N(C)c3ccccc3)cc2)n1,-1,?,-36*,0,·,3
C[C@@]12C(=O)N(c3cccc(F)c3)C(=O)N1[C@H](c1ccc(Cl)cc1)[C@@H]1C(=O)N(C3CCCCC3)C(=O)[C@@H]12,-1,1,7,0,-3,·
O=C(NNC(=O)c1ccccc1O)c1ccc(Br)cc1,-2,-14,-24*,0,15,-1
CCCCNC(=O)c1onc(CSc2ccc(Cl)cc2)c1C(=O)NCCCC,-5,13,-25,35*,·,9
CSc1nsc(SCC(=O)Nc2ccc(F)cc2)n1,-6,1,-11,0,·,4
Cc1cc(C(=O)CSc2nnnn2-c2ccc(Cl)cc2)c(C)n1CC1CCCO1 (stereo not given),-2,·,·,·,·,·
COc1ccc2c3c([nH]c2c1)[C@@H](CO)N(C(=O)c1ccccc1)CC31CN(S(=O)(=O)c2cccs2)C1,·,·,-6,·,·,·
CCOc1ccc(CCN2C(=S)N([C@@H](Cc3ccc(O)cc3)CN3CCC[C@@H]3CN3C(=S)NC[C@@H]3CC(C)C)C[C@@H]2Cc2ccc(O)cc2)cc1,2,67*,10,0,-16,·
CC(C)(C)c1csc(NC(=O)Cc2cccs2)n1,·,-3,-23*,0,·,2
COc1ccc(CN2CCC2(C)C(=O)Nc2ccc(OC)c(OC)c2)cc1 (stereo not given),0,-1,·,0,1,-4
CCC[N+](C)(C)C(C)C(OC(C)=O)c1ccccc1 (stereo not given),-2,-4,7,0,-5,41*
O=C(NCc1ccc(F)cc1)c1cccc2c1C(=O)N(Cc1cccnc1)C2,-1,10,1,0,10,-7
COc1cc2c(cc1OC)CN(C(=O)/C=C/c1ccc([N+](=O)[O-])cc1)CC2,-4,-5,-17*,0,·,9
COC(=O)CC1COc2ccccc2N1C(=O)c1ccc(Cl)cc1 (stereo not given),-2,19,·,·,0,·
CN(CC(=O)Nc1ccc(F)cc1)C(=O)CSc1nc2ncc(Cl)cc2[nH]1,·,7,12,43*,·,2
Cc1c(C(=O)NC(=S)Nc2ccc(N3CCOCC3)cc2)cccc1[N+](=O)[O-],·,-5,11,43*,·,-1
SMILES,Cneo AK release,HIV Env fusion,rRNA inh HTS,FGF22 binding,PGC1a acetyl inh,ERAP1 HTS inh
COc1ccccc1CNC(=O)C[C@@H]1CC[C@H]2[C@@H](COC[C@H](O)CN2Cc2ccccc2)O1,1,-11,-3,0,-7,·
CN(c1ncnc(N)c1[N+](=O)[O-])C1CCS(=O)(=O)C1 (stereo not given),3,59*,20,0,?,2
CC1Cc2ccccc2N1C(=O)COC(=O)c1cc(Br)ccc1O (stereo not given),·,·,10,·,·,-1
CCN(CC)S(=O)(=O)c1cc(NC(=O)Cn2ncc(Cl)c(Cl)c2=O)ccc1C,·,-76,-26*,0,29,-3
CCOc1ccc(N(CC(=O)NCCCOC)S(C)(=O)=O)cc1,-1,·,·,·,0,·
CC(=O)Oc1ccc(/C=C2/CCc3ccccc3C2=O)cc1,-6,3,-31*,0,·,5
CO[C@H]1CN(C)C(=O)c2cc(NC(=O)c3ccccc3F)ccc2OC[C@@H](C)N(C(C)=O)C[C@@H]1C,51,11[16.7 µM],3,0,130*,-8
Cc1ccc2c(C)c(C(=O)NCCc3ccco3)oc2c1C,-2,12,-26*,0,-4,-1
COc1cc(/C=C(\C#N)C(=O)NCc2ccccc2)ccc1OCc1ccc(C(=O)O)cc1,3,12,-2,0,39,·
C[C@H]1CN([C@@H](C)CO)C(=O)c2cc(C#CC(C)(C)O)cnc2O[C@@H]1CN(C)C(=O)C1CCC1,-1,-10[16.7 µM],9,0,101*,3
Cc1nn(C)c(C(=O)Nc2ccn(Cc3ccccc3F)n2)c1[N+](=O)[O-],1,-19,·,·,6,·
Cc1noc(C)c1C(=O)NC(C)C12CC3CC(CC(C3)C1)C2 (stereo not given),·,21,-12,1,·,0
CCCNC(=O)Nc1ccc2c(c1)C(=O)N(C)C[C@H](OC)[C@H](C)CN(CC1CCCC1)[C@@H](C)CO2,·,·,1,·,44*,·
Cc1nnc(SCC(=O)Nc2cc(S(=O)(=O)N3CCCC3)ccc2Cl)n1C1CC1,2,·,·,0,1,-1
CCc1c(C)nc2ncnn2c1NCCc1ccc(OC)c(OC)c1,-2,·,-10,0,-1,2
Cc1cc(/C=C2/NC(=O)NC2=O)c(C)n1-c1ccncc1,1,-20,-28*,0,·,0
O=C(Nc1ccccc1)Nc1cc(OCC(F)(F)F)cc(OCC(F)(F)F)c1,·,62*,-60,44*,·,-3
O=C(CSc1nc2ncc(Cl)cc2[nH]1)Nc1cccc(F)c1,4,5,-4,0,-8,0
Cc1nc2nc[nH]n2c(=O)c1NS(=O)(=O)c1ccc(C(C)(C)C)cc1,-3,-1,9,0,-2,-1
CN(C)CC#Cc1ccc([C@@H]2[C@@H](CO)N3CCCCN(C(=O)C4CC4)C[C@H]23)cc1,0,·,·,0,-2,2
CCOc1ccc(C(=O)SC2=NCCS2)cc1,0,·,·,·,-9,·
CCCCCCCCOC(=O)c1nc(Cl)c(Cl)c(N)c1Cl,0,·,-7,1.5*,-1,3
